The source made the active and inactive calls. No cut-off for these calls is given here.
Columns and labels:
Yellow fever virus [1] = assay: Antiviral activity against luciferase reporting full length Yellow fever virus infected in BHK15 cells assessed as reduction in virus infectivity ncubated at 50 uM at 37 degC for 36 hrs by luciferase reporter gene assay; assay type: functional; details: BHK15, 36 h
[2] = Therapeutic index, ratio of GI50 for uninfected BHK cells to EC50 for luciferase reporting full length Yellow fever virus; assay type: cell-based; details: hamster, read-out: TI
Outline: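 TI is GI50 in uninfected BHK cells (XTT, ~36 h) divided by EC50. EC50 was estimated by nonlinear regression against DMSO-treated infected cells.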

Yellow fever virus [3] = assay: microbe, parasite or virus in culture; assay type: functional, organism-based; details: BHK15, 36 h
[4] = Toxicity against uninfected BHK cells assessed as growth inhibition incubated at 37 degC for 36 hrs by XTT assay; assay type: cell-based, Mesocricetus auratus; details: hamster
Outline: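 Confluent BHK-15 cells were exposed to serial dilutions of compound (DMSO stocks) for ~36 h at 37 °C, 5% CO2. Medium was then replaced, and XTT substrate was added for 2 h at 37 °C before reading OD450. Values were compared with 1% DMSO-treated cells to calculate GI50.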

[5] = target: T1, Luciferin 4-monooxygenase (Luciola lateralis) (UniProt Q01158); assay: Inhibition of firefly luciferase expressed in BHK15 cells transfected with luciferase-pcDNA3 incubated at 37 degC for 20 hrs by luciferase reporter gene assay; assay type: cell-based; details: Aquatica lateralis
T1 sequence (whole entry): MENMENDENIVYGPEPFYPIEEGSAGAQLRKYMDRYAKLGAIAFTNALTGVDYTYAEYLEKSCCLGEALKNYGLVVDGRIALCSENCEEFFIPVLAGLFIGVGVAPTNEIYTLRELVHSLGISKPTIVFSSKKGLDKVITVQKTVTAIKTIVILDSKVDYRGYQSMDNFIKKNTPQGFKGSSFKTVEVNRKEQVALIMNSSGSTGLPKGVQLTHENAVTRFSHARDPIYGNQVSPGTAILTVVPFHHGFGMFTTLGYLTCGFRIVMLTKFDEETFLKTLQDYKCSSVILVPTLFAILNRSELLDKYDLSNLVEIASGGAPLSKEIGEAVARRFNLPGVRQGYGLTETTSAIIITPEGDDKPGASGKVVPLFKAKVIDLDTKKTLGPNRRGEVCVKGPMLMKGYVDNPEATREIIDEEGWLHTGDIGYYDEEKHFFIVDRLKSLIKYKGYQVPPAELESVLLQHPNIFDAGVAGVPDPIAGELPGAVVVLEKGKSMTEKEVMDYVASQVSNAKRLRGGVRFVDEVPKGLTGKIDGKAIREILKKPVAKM
Outline: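 BHK-15 cells grown to confluency, transfected with firefly luciferase-pcDNA3 plasmid by Lipofectamine; complexes removed at 3 h and replaced with medium holding serial compound dilutions from DMSO stock; 37 °C, 5% CO2, 20 h. Cells lysed and luminescence read with firefly luciferase substrate; signal compared with 1% DMSO-treated cells. Controls: uninfected, infected, DMSO-treated.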

## COC(=O)c1sc(-c2ccccc2F)nc1C
Yellow fever virus [1]
  inhibition at 50 µM: < 50%

## CCCCc1ccc(-c2nc(C)c(C(=O)OC)s2)cc1
Yellow fever virus [1]
  inhibition at 50 µM: 91.9%
[2]
  selectivity ratio: 22
Yellow fever virus [3]
  EC50: 2.8 µM
[4]
  GI50 at 36 h: 63.1 µM

## COC(=O)c1sc(-c2ccc(C(C)(C)C)cc2)nc1C
Yellow fever virus [1]
  inhibition at 50 µM: < 50%

## COC(=O)c1sc(-c2ccc3ccccc3c2)nc1C(Br)Br
Yellow fever virus [1]
  inhibition at 50 µM: 26%

## COC(=O)c1sc(-c2ccc(F)cc2)nc1C
Yellow fever virus [1]
  inhibition at 50 µM: < 50%

## CCCc1ccc(-c2nc(C)c(C(=O)OC)s2)cc1
Yellow fever virus [1]
  inhibition at 50 µM: 83.2%
[2]
  selectivity ratio: 12
Yellow fever virus [3]
  EC50: 34.3 µM
[4]
  GI50 at 36 h: 499 µM

## COC(=O)c1sc(-c2ccc(OC)cc2)nc1C
Yellow fever virus [1]
  inhibition at 50 µM: < 50%

## COC(=O)c1sc(-c2ccc(Cl)c(Cl)c2)nc1C
Yellow fever virus [1]
  inhibition at 50 µM: -8.2%

## Nc1ccccc1SCc1csc(-c2ccc(Cl)cc2)n1
[2]
  selectivity ratio: 2
[4]
  GI50 at 36 h: 61 µM

## COC(=O)c1sc(-c2ccccc2Cl)nc1C(Br)Br
Yellow fever virus [1]
  inhibition at 50 µM: < 50%

## COC(=O)c1sc(-c2ccccc2Br)nc1C
Yellow fever virus [1]
  inhibition at 50 µM: < 50%

## COC(=O)c1sc(-c2ccc(Br)cc2)nc1C(Br)Br
Yellow fever virus [1]
  inhibition at 50 µM: 81.9%
[2]
  selectivity ratio: 121
Yellow fever virus [3]
  EC50: 3.3 µM
[4]
  GI50 at 36 h: 408 µM

## CCCCc1ccc(-c2nc(C)c(C(C)=O)s2)cc1
Yellow fever virus [1]
  inhibition at 50 µM: 99.8%
[2]
  selectivity ratio: 6
Yellow fever virus [3]
  EC50: 10.1 µM
[4]
  GI50 at 36 h: 59.4 µM

## CCCCc1ccc(-c2nc(C)c(C(=O)O)s2)cc1
Yellow fever virus [1]
  inhibition at 50 µM: 83.2%
Yellow fever virus [3]
  EC50: 203 µM
[4]
  GI50 at 36 h: 366 µM

## COC(=O)c1sc(-c2ccc(Cl)c(Cl)c2)nc1C(Br)Br
Yellow fever virus [1]
  inhibition at 50 µM: 42.2%

## COC(=O)c1sc(-c2ccccc2F)nc1C(Br)Br
Yellow fever virus [1]
  inhibition at 50 µM: < 50%

## COC(=O)c1sc(Cc2ccccc2)nc1C
Yellow fever virus [1]
  inhibition at 50 µM: -23.8%

## CCCCc1ccc(-c2nc(C)c(/C(C)=N/NC(=N)N)s2)cc1
Yellow fever virus [1]
  inhibition at 50 µM: 99.2%
[5]
  inhibition: inactive
[2]
  selectivity ratio: 147
Yellow fever virus [3]
  EC50: 2.4 µM
[4]
  GI50 at 36 h: 353 µM

## COC(=O)c1sc(-c2ccccc2)nc1C
Yellow fever virus [1]
  inhibition at 50 µM: < 50%

## COC(=O)c1sc(-c2ccccc2Br)nc1C(Br)Br
Yellow fever virus [1]
  inhibition at 50 µM: < 50%

## COC(=O)c1sc(-c2ccc(Br)cc2)nc1C
Yellow fever virus [1]
  inhibition at 50 µM: < 50%

## COC(=O)c1sc(-c2ccc(OC)cc2)nc1C(Br)Br
Yellow fever virus [1]
  inhibition at 50 µM: < 50%

## CCCCc1ccc(-c2nc(C)c(C(=O)SC)s2)cc1
Yellow fever virus [1]
  inhibition at 50 µM: 94.1%
[2]
  selectivity ratio: 1
Yellow fever virus [3]
  EC50: 45.6 µM
[4]
  GI50 at 36 h: 46.5 µM

## COC(=O)c1sc(-c2cccc(Br)c2)nc1C
Yellow fever virus [1]
  inhibition at 50 µM: < 50%

## COC(=O)c1sc(-c2ccc(F)cc2)nc1C(Br)Br
Yellow fever virus [1]
  inhibition at 50 µM: < 50%

## COC(=O)c1sc(Cc2ccc(Cl)cc2)nc1C
Yellow fever virus [1]
  inhibition at 50 µM: -6.5%

## COC(=O)c1sc(-c2ccccc2)nc1C(Br)Br
Yellow fever virus [1]
  inhibition at 50 µM: < 50%

## CCCCCc1ccc(-c2nc(C)c(C(=O)OC)s2)cc1
Yellow fever virus [1]
  inhibition at 50 µM: 98.6%
[2]
  selectivity ratio: 1.1
Yellow fever virus [3]
  EC50: 38.9 µM
[4]
  GI50 at 36 h: 41.5 µM

## COC(=O)c1sc(-c2ccccc2Cl)nc1C
Yellow fever virus [1]
  inhibition at 50 µM: < 50%

## COC(=O)c1sc(-c2ccc(C(F)(F)F)cc2)nc1C(Br)Br
Yellow fever virus [1]
  inhibition at 50 µM: 91%
[2]
  selectivity ratio: 26
Yellow fever virus [3]
  EC50: 10.6 µM
[4]
  GI50 at 36 h: 262 µM

## COC(=O)c1sc(-c2cccc(Br)c2)nc1C(Br)Br
Yellow fever virus [1]
  inhibition at 50 µM: 93%
[2]
  selectivity ratio: 1
Yellow fever virus [3]
  EC50: 26 µM
[4]
  GI50 at 36 h: 26.5 µM
